Results on 18 molecules are retold here after ChEMBL document CHEMBL4138155, “Design, synthesis and biochemical evaluation of novel multi-target inhibitors as potential anti-Parkinson agents” (Eur J Med Chem, 2018).

Assay [1] has as its target T1, Amine oxidase [flavin-containing] A (Homo sapiens, UniProt P21397).
T1 sequence (P21397 whole entry): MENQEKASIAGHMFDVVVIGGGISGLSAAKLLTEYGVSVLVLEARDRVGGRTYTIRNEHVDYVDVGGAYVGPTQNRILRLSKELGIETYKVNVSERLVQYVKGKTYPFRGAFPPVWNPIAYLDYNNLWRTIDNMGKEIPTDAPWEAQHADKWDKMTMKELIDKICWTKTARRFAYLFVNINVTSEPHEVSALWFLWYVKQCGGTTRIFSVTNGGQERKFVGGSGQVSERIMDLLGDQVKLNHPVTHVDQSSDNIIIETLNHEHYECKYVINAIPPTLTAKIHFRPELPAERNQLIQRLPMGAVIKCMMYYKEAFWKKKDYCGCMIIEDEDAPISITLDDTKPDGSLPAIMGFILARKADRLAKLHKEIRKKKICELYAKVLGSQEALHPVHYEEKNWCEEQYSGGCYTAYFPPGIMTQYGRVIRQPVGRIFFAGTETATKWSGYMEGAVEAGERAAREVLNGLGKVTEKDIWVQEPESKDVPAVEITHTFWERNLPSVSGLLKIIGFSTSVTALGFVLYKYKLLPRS
Briefly: Inhibition of recombinant human MAO-A using kynuramine as substrate after 20 mins by fluorescence assay.

Assay [2] deals with T2, Amine oxidase [flavin-containing] B (Homo sapiens, UniProt P27338).
T2 sequence (P27338 whole entry): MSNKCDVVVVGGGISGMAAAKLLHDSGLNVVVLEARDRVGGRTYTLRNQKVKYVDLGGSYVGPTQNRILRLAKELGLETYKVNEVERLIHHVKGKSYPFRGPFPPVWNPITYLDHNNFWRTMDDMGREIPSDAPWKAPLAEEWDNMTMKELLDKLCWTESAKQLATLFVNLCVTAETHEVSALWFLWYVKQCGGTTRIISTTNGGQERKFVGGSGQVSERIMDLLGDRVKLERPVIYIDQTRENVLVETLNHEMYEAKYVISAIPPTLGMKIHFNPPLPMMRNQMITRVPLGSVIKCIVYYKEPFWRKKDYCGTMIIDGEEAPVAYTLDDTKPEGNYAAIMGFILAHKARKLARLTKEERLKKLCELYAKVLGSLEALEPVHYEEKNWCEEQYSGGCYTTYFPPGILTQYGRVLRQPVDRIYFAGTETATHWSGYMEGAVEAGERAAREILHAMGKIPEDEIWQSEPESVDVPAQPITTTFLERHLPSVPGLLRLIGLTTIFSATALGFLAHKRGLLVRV

For assay [3], the target named is Cholinesterase (Equus caballus) (UniProt P81908). Kind of assay: Inhibition of horse serum BuChE at 3 uM using butyrylthiocholine iodide as substrate preincubated for 15 mins followed by substrate addition measured after 10 mins by spectrophotometry based-Ellman's method. On the technique in general: DTNB colorimetry detects thiols as they appear.
Sequence of Cholinesterase (Equus caballus) (P81908 whole entry): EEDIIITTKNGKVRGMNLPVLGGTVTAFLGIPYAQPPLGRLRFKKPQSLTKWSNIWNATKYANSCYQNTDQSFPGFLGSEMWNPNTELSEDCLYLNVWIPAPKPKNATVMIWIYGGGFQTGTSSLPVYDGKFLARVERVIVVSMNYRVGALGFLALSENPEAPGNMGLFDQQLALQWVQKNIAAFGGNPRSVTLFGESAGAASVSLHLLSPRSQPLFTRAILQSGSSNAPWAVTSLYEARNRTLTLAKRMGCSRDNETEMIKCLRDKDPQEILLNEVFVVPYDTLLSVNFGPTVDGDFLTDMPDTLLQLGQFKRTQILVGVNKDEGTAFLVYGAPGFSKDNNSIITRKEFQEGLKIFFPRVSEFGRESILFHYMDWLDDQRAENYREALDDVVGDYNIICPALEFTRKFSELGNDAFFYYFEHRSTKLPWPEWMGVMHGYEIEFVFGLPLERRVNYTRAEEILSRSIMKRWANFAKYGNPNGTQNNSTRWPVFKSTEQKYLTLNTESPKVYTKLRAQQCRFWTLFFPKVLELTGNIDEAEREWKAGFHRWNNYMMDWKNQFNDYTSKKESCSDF
A short description of assay [4]: Antioxidant activity assessed as total antioxidant capacity after 90 mins by phosphomolybdenum method. Format: functional. In short, it runs like this: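 Sample combined with reagent of 0.6 M sulphuric acid, 28 mM sodium phosphate and 4 mM ammonium molybdate; heated 90 min at 95 °C, absorbance at 695 nm. EC50 = concentration giving absorbance 0.5; trolox as reference.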

Assay [5] is described as follows: Antioxidant activity assessed as ferric ion reducing activity using Fe3+-TPTZ after 30 mins by FRAP assay. Format: functional. In short, it runs like this: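 FRAP reagent: acetate buffer (0.3 M, pH 3.6), TPTZ (10 mM) in 40 mM HCl and FeCl3 (20 mM), 10:1:1 v/v/v. Sample added, 30 min at room temperature, absorbance at 593 nm. Expressed as EC50.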
The nature of assay [6]: Antioxidant activity assessed as cupric ion reducing activity after 30 mins by CUPRAC assay. It counts as functional. In short, it runs like this: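 Sample mixed with CuCl2 (10 mM), neocuproine (7.5 mM) and NH4Ac buffer (1 M, pH 7.0) stock reagents; blank lacks CuCl2. Absorbance at 450 nm after 30 min at room temperature, blank subtracted. Expressed as EC50.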
Assay [7] in a line: Antioxidant activity assessed as DPPH radical scavenging activity after 30 mins. It counts as functional. In short, it runs like this:
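Sample added to 0.004% DPPH in methanol, kept 30 min in the dark at room temperature, absorbance read at 517 nm. IC50 taken as the concentration scavenging 50% of DPPH radicals; trolox as reference.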
On the technique in general: Loss of DPPH colour is used to gauge radical scavenging.

A short description of assay [8]: Antioxidant activity assessed as ABTS radical scavenging activity measured after 12 to 16 hrs. Format: functional. The gist of the method: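 ABTS radical cation generated from 7 mM ABTS with 2.45 mM potassium persulphate, 12-16 h dark at room temperature, then diluted with methanol to A734 0.700 ± 0.02. Sample mixed with ABTS solution, 30 min at room temperature, absorbance read at 734 nm. IC50 = concentration scavenging 50% of radicals; trolox reference.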

Regarding `O=[N+]([O-])c1cccc(-c2csc(NN=C3CCCCC3)n2)c1`, the concentration for half-maximal inhibition (IC50) in assay [1] was 2.56 µM; in assay [2] it was 0.047 µM; in assay [7] it was 1200 µM; in assay [8] it was 1100 µM. In assay [3], this molecule returned an inhibition of 8.41%. Moreover, the half-maximal effective concentration (EC50) stood at 1430 µM in assay [4], 330 µM in assay [5] and 320 µM in assay [6].

As for `CCCC/C(CC)=N\Nc1nc(-c2cccc([N+](=O)[O-])c2)cs1`, the IC50 in assay [1] came out at 6.03 µM; in assay [2], 0.182 µM; in assay [7] it was 1260 µM; in assay [8] it was 1040 µM. In assay [3], the inhibition turned out to be 10%. Besides, the EC50 in assay [4] was found to be 1560 µM; in assay [5], 410 µM; in assay [6], 550 µM.

As to `COc1ccc2c3c1O[C@H]1C[C@@H](O)C=C[C@@]31CCN(C)C2`, the inhibition in assay [3] worked out at 13.6%.

On to `CCC(CC)=NNc1nc(-c2cccc([N+](=O)[O-])c2)cs1`, for which the half-maximal inhibitory concentration (IC50) in assay [1] came to 24.3 µM; in assay [2], 0.053 µM; in assay [7] it was 1130 µM; in assay [8], 1040 µM. The inhibition in assay [3] came out at 7.45%. For the same molecule, the EC50 in assay [4] is 1100 µM; in assay [5] it was 340 µM; in assay [6] it was 460 µM.

Regarding `CCC/C(CC)=N\Nc1nc(-c2cccc([N+](=O)[O-])c2)cs1`, the IC50 in assay [1] was found to be 4.86 µM; in assay [2], 0.189 µM; in assay [7] it was 1230 µM; in assay [8], 1040 µM. Also, the inhibition in assay [3] came to 11%. Also, the values for the concentration for a half-maximal effect (EC50) in assay [4], in assay [5] and in assay [6] were 1250 µM, 390 µM and 530 µM, respectively.

For `C/C(CC(C)C)=N/Nc1nc(-c2cccc([N+](=O)[O-])c2)cs1`, the half-inhibitory concentration (IC50) in assay [1] was determined as 4.41 µM; in assay [2], 0.012 µM; in assay [7], 1350 µM; in assay [8], 1050 µM. The molecule also gave an inhibition in assay [3] of 8.98%. In addition, the EC50 in assay [4] came to 1130 µM; in assay [5], 420 µM; in assay [6], 570 µM.

Regarding `C/C(=N/Nc1nc(-c2cccc([N+](=O)[O-])c2)cs1)C1CCCCC1`, the half-inhibitory concentration (IC50) worked out at 29.1 µM in assay [1], 0.0072 µM in assay [2], 1350 µM in assay [7] and 1050 µM in assay [8]. Also, the inhibition in assay [3] turned out to be 6.22%. The EC50 in assay [4] came out at 1190 µM; in assay [5], 670 µM; in assay [6] it was 610 µM.

With `CC(C)=NNc1nc(-c2cccc([N+](=O)[O-])c2)cs1`, the IC50 was 1.07 µM in assay [1], 0.716 µM in assay [2], 1160 µM in assay [7] and 1070 µM in assay [8]. In assay [3], the inhibition is 12.8%. Further, the EC50 in assay [4] worked out at 1750 µM; in assay [5], 340 µM; in assay [6] it was 510 µM.

As for `CC/C(C)=N\Nc1nc(-c2cccc([N+](=O)[O-])c2)cs1`, the IC50 in assay [1] is 20.5 µM; in assay [2] it was 0.351 µM; in assay [7], 1180 µM; in assay [8], 1040 µM. The inhibition in assay [3] is 12.1%. The concentration giving a half-maximal response (EC50) in assay [4] was determined as 1650 µM; in assay [5], 420 µM; in assay [6], 580 µM.

On to `Cc1c(C)c2c(c(C)c1O)CCC(C)(C(=O)O)O2` (centres undefined) [TROLOX], for which the results for the EC50 in assay [4], in assay [5] and in assay [6] were 1130 µM, 160 µM and 240 µM, respectively. Besides, the IC50 in assay [7] is 400 µM; in assay [8] it was 660 µM.

Take `CCC/C(C)=N\Nc1nc(-c2cccc([N+](=O)[O-])c2)cs1`: the IC50 in assay [1] stood at 38 µM; in assay [2], 0.055 µM; in assay [7], 1200 µM; in assay [8], 1040 µM. The inhibition in assay [3] is 5.16%. For the same molecule, the concentration for a half-maximal effect (EC50) in assay [4] was found to be 1200 µM; in assay [5], 450 µM; in assay [6], 550 µM.

With `O=[N+]([O-])c1cccc(-c2csc(NN=C3CCCCCC3)n2)c1`, the IC50 in assay [1] stood at 1.59 µM; in assay [2], 0.0086 µM; in assay [7], 1220 µM; in assay [8], 1070 µM. The inhibition in assay [3] turned out to be 7.11%. The concentration giving a half-maximal response (EC50) in assay [4] turned out to be 1230 µM; in assay [5], 420 µM; in assay [6], 410 µM.

Regarding `O=[N+]([O-])c1cccc(-c2csc(NN=C3CCCC3)n2)c1`, the half-maximal inhibitory concentration (IC50) in assay [1] came out at 3.46 µM; in assay [2] it was 0.095 µM; in assay [7] it was 1180 µM; in assay [8] it was 1100 µM. In assay [3], the inhibition is 12.4%. Moreover, the EC50 in assay [4] turned out to be 1340 µM; in assay [5] it was 400 µM; in assay [6] it was 510 µM.

`CC1CCC(=NNc2nc(-c3cccc([N+](=O)[O-])c3)cs2)CC1` (centres undefined): the IC50 turned out to be 4.25 µM in assay [1], 0.237 µM in assay [2], 1180 µM in assay [7] and 1090 µM in assay [8]. In assay [3], this molecule returned an inhibition of 4.87%. Moreover, the values for the concentration giving a half-maximal response (EC50) in assay [4], in assay [5] and in assay [6] were 1130 µM, 390 µM and 390 µM, respectively.

As for `O=[N+]([O-])c1cccc(-c2csc(NN=C3CCCCCCC3)n2)c1`, the IC50 in assay [1] came out at 1.82 µM; in assay [2], 0.01 µM; in assay [7], 1280 µM; in assay [8], 1090 µM. This molecule also gave an inhibition in assay [3] of 7.64%. The EC50 in assay [4] turned out to be 1220 µM; in assay [5] it was 390 µM; in assay [6] it was 440 µM.

With `CCCC/C(C)=N\Nc1nc(-c2cccc([N+](=O)[O-])c2)cs1`, the half-maximal inhibitory concentration (IC50) turned out to be 6.33 µM in assay [1], 0.118 µM in assay [2], 1180 µM in assay [7] and 1060 µM in assay [8]. In assay [3], this molecule had an inhibition of 11.3%. Further, the EC50 in assay [4] stood at 1460 µM; in assay [5] it was 370 µM; in assay [6], 520 µM.

In the case of `CCCCCC/C(C)=N\Nc1nc(-c2cccc([N+](=O)[O-])c2)cs1`, the IC50 in assay [1] stood at 10.9 µM; in assay [2] it was 0.626 µM; in assay [7], 1150 µM; in assay [8], 1110 µM. The molecule further registered an inhibition in assay [3] of 9.54%. Further, the values for the EC50 in assay [4], in assay [5] and in assay [6] were 1240 µM, 390 µM and 530 µM, respectively.

Take `C=CCC/C(C)=N\Nc1nc(-c2cccc([N+](=O)[O-])c2)cs1`: the half-maximal inhibitory concentration (IC50) in assay [1] turned out to be 3.99 µM; in assay [2], 0.101 µM; in assay [7], 1210 µM; in assay [8] it was 1040 µM. The inhibition in assay [3] was 6.35%. In addition, the half-maximal effective concentration (EC50) in assay [4] was determined as 1150 µM; in assay [5] it was 330 µM; in assay [6], 460 µM.

Broadly, the IC50 is the concentration that gives 50% inhibition. What is called inhibition is the drop in the measured response relative to a control, in per cent. Read a high inhibition as a response far below the control. Broadly, the EC50 is the concentration needed to bring the measured effect to its halfway point.
